Measurements published in ChEMBL document CHEMBL1145257, “Synthesis and antibacterial activity of hydrolytically stable (-)-epicatechin gallate analogues for the modulation of beta-lactam resistance in Staphylococcus aureus” (2005).
Converted amounts (≈) assume the structure as drawn.

Tests used:
Assay type in all cases: functional
Staphylococcus aureus [1] = test: Minimum inhibitory concentration against methicillin resistant Staphylococcus aureus strain EMRSA 16
Outline: (§1)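 Intrinsic activity by broth microdilution. Inoculum about 10⁴ cfu per well in Mueller-Hinton broth with 2% w/v NaCl, doubling dilutions of compound. MIC read after 24 h at 35 °C. S. aureus ATCC29213 served as standard strain.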

Staphylococcus aureus [2] = test: Minimum inhibitory concentration against methicillin resistant Staphylococcus aureus strain EMRSA 15 in combination with oxacillin
Outline: (§2)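 Oxacillin MIC measured with test compound held at a fixed 25 mg/L, using doubling dilutions of oxacillin. Broth microdilution with about 10⁴ cfu per well in Mueller-Hinton broth plus 2% w/v NaCl. MIC read after 24 h at 35 °C. S. aureus ATCC29213 served as standard. Two separate experiments reported.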

Staphylococcus aureus [3] = test: Minimum inhibitory concentration against methicillin resistant Staphylococcus aureus strain BB 568 in combination with oxacillin; Experiment 1; outline: as §2
Staphylococcus aureus [4] = test: Minimum inhibitory concentration against methicillin resistant Staphylococcus aureus strain EMRSA 15; outline: as §1
Staphylococcus aureus [5] = test: Minimum inhibitory concentration against methicillin resistant Staphylococcus aureus strain EMRSA 16 in combination with oxacillin; outline: as §2
Staphylococcus aureus [6] = test: Minimum inhibitory concentration against methicillin resistant Staphylococcus aureus strain BB 568; outline: as §1
Staphylococcus aureus [7] = test: Minimum inhibitory concentration against methicillin resistant Staphylococcus aureus strain BB 568 in combination with oxacillin; Experiment 2; outline: as §2
Staphylococcus aureus [8] = test: Minimum inhibitory concentration against methicillin resistant Staphylococcus aureus strain EMRSA 16 in combination with oxacillin; Experiment 2; outline: as §2
Staphylococcus aureus [9] = test: Minimum inhibitory concentration against methicillin resistant Staphylococcus aureus strain EMRSA 15 in combination with oxacillin; Experiment 1; outline: as §2
Staphylococcus aureus [10] = test: Minimum inhibitory concentration against methicillin resistant Staphylococcus aureus strain BB 568 in combination with oxacillin; outline: as §2
Staphylococcus aureus [11] = test: Minimum inhibitory concentration against methicillin resistant Staphylococcus aureus strain EMRSA 15 in combination with oxacillin; Experiment 2; outline: as §2
Staphylococcus aureus [12] = test: Minimum inhibitory concentration against methicillin resistant Staphylococcus aureus strain EMRSA 16 in combination with oxacillin; Experiment 1; outline: as §2

| Structure (SMILES) | MIC (Staphylococcus aureus [1]) [µg/mL] | MIC (Staphylococcus aureus [2]) [µg/mL] | MIC (Staphylococcus aureus [3]) [µg/mL] | MIC (Staphylococcus aureus [4]) [µg/mL] | MIC (Staphylococcus aureus [5]) [µg/mL] | MIC (Staphylococcus aureus [6]) [µg/mL] | MIC (Staphylococcus aureus [7]) [µg/mL] | MIC (Staphylococcus aureus [8]) [µg/mL] | MIC (Staphylococcus aureus [9]) [µg/mL] | MIC (Staphylococcus aureus [10]) [µg/mL] | MIC (Staphylococcus aureus [11]) [µg/mL] | MIC (Staphylococcus aureus [12]) [µg/mL] |
| --- | --- | --- | --- | --- | --- | --- | --- | --- | --- | --- | --- | --- |
| O=C(N[C@@H]1Cc2c(O)cc(O)cc2O[C@@H]1c1ccc(O)c(O)c1)c1cc(O)c(O)c(O)c1 | 128 (≈ 290 µM) | ≤ 0.5 | 4 | 256 (≈ 580 µM) | 1 | 256 (≈ 580 µM) | 8 | – | – | – | – | – |
| O=C(N[C@H]1Cc2c(O)cc(O)cc2O[C@@H]1c1ccc(O)c(O)c1)c1cc(O)c(O)c(O)c1 | 128 (≈ 290 µM) | – | – | 256 (≈ 580 µM) | – | 256 (≈ 580 µM) | – | 512 | 2 | 64 | 4 | 256 |
| Cc1onc(-c2ccccc2)c1C(=O)N[C@@H]1C(=O)N2[C@@H]1SC(C)(C)[C@@H]2C(=O)O [OXACILLIN] | 512 (≈ 1280 µM) | – | – | 32 (≈ 79.7 µM) | – | 256 (≈ 638 µM) | – | – | – | – | – | – |
